Measured values gathered from unrelated publications.
Each line is one published result; the experiments were not run side by side.
MTNR1A: Melatonin receptor type 1A (MTNR1A, Homo sapiens, UniProt P48039)
FLT3: Receptor-type tyrosine-protein kinase FLT3 (FLT3, Homo sapiens, UniProt P36888)

SMILES	target	assay	setting	quantity	result
COc1ccc2ncn(CCNC(C)=O)c2c1	MTNR1A	cAMP, agonist, TR-FRET		EC50	1120 nM
CC[C@H](C)Nc1ccnc(Nc2cccc(-c3cccnc3)c2)n1	FLT3	enzyme activity, inhibitor		IC50	8 nM
COC(=O)c1ccc(CSc2nnc(C3CC3)[nH]2)cc1	MTNR1A	cAMP, agonist, luciferase		EC50	777 nM
Cc1cc(Nc2cc3ncccc3c(N[C@@H]3C[C@H]4CC[C@@H](C3)N4CCC#N)n2)n[nH]1	FLT3	binding, competition with immobilised ligand		Kd	40 nM
Cc1cnc(-c2ccc(-c3ccc(NC(=O)Nc4c(F)cc(F)cc4F)cc3F)c3c2C(=O)NC3)[nH]1	Tyrosine-protein kinase receptor Tie-1 (TIE1, Homo sapiens, UniProt P35590)	binding, competition with immobilised ligand		Kd	18 nM
Cc1cc2nc3c(=O)[nH]c(=O)nc-3n(C[C@H](O)[C@H](O)[C@H](O)COP(=O)(O)OP(=O)(O)OC[C@H]3O[C@@H](n4cnc5c(N)ncnc54)[C@H](O)[C@@H]3O)c2cc1C	Annexin A7 (Homo sapiens, UniProt P20073)	binding	lysate	Kd	30 nM
COc1ccc(CN(C)C(=O)c2cc(F)c[nH]2)cc1O	MTNR1A	cAMP, agonist, luciferase		EC50	21.1 nM
COc1cc2c(CCNC(C)=O)c[nH]c2cc1I	MTNR1A	GTPγS binding, agonist, radiometric	cell membranes	EC50	10 nM
c1cc(Nc2nccc(NC3CCCCC3)n2)cc(N2CCOCC2)c1	FLT3	enzyme activity, inhibitor		IC50	722 nM
CCc1ccc2scc(CCNC(C)=O)c2c1	MTNR1A	β-arrestin recruitment, agonist		EC50	12 nM
COc1ccc(Br)c(CNc2cccnc2)c1	MTNR1A	cell-free assay		Ki	347 nM
